Jurkat NFkB inh: inhibitors of the PMA/ionomycin-induced NF-kB reporter in Jurkat cells; PMA/ionomycin-induced NF-kB luciferase reporter, luminescence; inhibition, % at 4 µM; 0.53% of 330,000 active; AID 435003; in the data active means inhibition above about 50%
CHOP inhibitor: inhibitors of CHOP induction in ER stress response; CHO-K1 CHOP-promoter luciferase, tunicamycin-induced, 15-18 h; inhibition, % at 10 µM; 3.8% of 220,000 active;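 active means compounds that reduced the stress-induced luciferase reporter signal by more than about 70% of percent inhibition, limit read from the data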;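 further: 0% = tunicamycin plus vehicle and 100% = wells without tunicamycin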
697 NFkB inh: inhibitors of the PMA/ionomycin-induced NF-kB reporter in 697 B cells | 0.33% of 330,000 active | 697 B-cell NF-kB luciferase reporter, 16 h | inhibition, % at 4 µM; in the data active means inhibition above about 35%
UPR CHOP act: apoptotic UPR (CHOP) activation; CHO-CHOP luciferase reporter, luminescence; percent of tunicamycin response over DMSO baseline; activation, % at 10 µM; 0.34% of 330,000 active; AID 449763;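 active means at 10 µM dose, activation of 40% or more, normalized to positive control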;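 further: 100% = tunicamycin at 10 µg/mL and 0% = DMSO alone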
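Material: CHO-CHOP cells, stable luciferase reporter of PERK-eIF2a-CHOP signalling; quantity: 500 reporter cells seeded per well; buffer or medium: F12 medium containing 10% fetal bovine serum; compound: one dose, 10 µM in 0.5% DMSO; incubation: 6 h compound treatment, 37 °C; measured by: Steady-Glo luciferase luminescence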
UPR XBP1 act: adaptive UPR (XBP1) activation; CHO-XBP1 luciferase reporter, IRE1-XBP1 UPR activation, luminescence; percent of tunicamycin response, DMSO as zero; activation, % at 20 µM; 0.33% of 330,000 active; AID 463104;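 active means versus positive control, 20 µM dose yields 30% or more activation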;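 further: 100% = tunicamycin at 10 µg/mL and 0% = DMSO only wells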
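Assay system: CHO-XBP1 luciferase reporter cells; Schedule: 6 h treatment, 37 °C; Detection: glow luminescence from Steady-Glo reagent; Benchmarks: high control tunicamycin 10 µg/mL final, low control DMSO vehicle only.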
* marks the source's active call; other numbers are inactive results; x = no result shown. The entries come from a sample that favours hits as a whole.

SMILES | Jurkat NFkB inh | CHOP inhibitor | 697 NFkB inh | UPR CHOP act | UPR XBP1 act
Oc1ccc(/C=N/Nc2nc(-c3cccnc3)nc3ccccc23)c(O)c1 | 9.8 | -1.9 | -18.1 | 4.5 | 13.9
CNc1ncc(C(=O)c2ccc(Cl)cc2)s1 | -92.3 | -9.3 | -104.1 | 5.9 | -0.8
Cc1ccccc1N(CC(=O)N/N=C/c1ccc(Cl)cc1)C(=O)c1ccccc1 | -9.3 | 72.5* | -10.2 | 7.1 | 1.0
COC(=O)c1cc(=O)c2c(C)nc(C(Cl)(Cl)Cl)nc2[nH]1 | -17.3 | 31.6 | 7.9 | 1.1 | -2.5
CCOc1cccc(-c2cc(-c3n[nH]c(=S)n3CC)c3ccccc3n2)c1 | -3.5 | 87.1* | -10.4 | 2.4 | 3.9
COc1ccc(-c2cc(=O)c3cc(O)ccc3o2)cc1 | -130.2 | 27.4 | -186.0 | 2.3 | 5.6
CCN(CCNC(=O)C1CCN(Cc2nc(-c3ccc(Cl)cc3)oc2C)CC1)c1ccccc1 | 10.9 | 85.0* | 21.8 | 1.9 | 19.2
Oc1ccc2ccccc2c1C=Nc1ccc(N2CCOCC2)cc1 | 1.4 | 78.0* | -4.1 | 3.5 | -1.5
Fc1ccc(CCNC(=S)Nc2ccc(F)c(Cl)c2)cc1 | -2.4 | 90.4* | -3.4 | -1.2 | -2.1
O=C(Cn1cncn1)NCCCc1ccccc1 | -2.3 | 8.9 | -6.9 | -1.3 | -0.3
Cc1ccccc1/C=C1\OC(=O)c2ccccc21 | 2.4 | 86.9* | 4.8 | 4.5 | 3.2
CC(C)CCNC(=O)C1CCC(CNc2c(N3CCCC3)c(=O)c2=O)CC1 (centres undefined) | 0.6 | -5.4 | 18.2 | 1.6 | 0.2
CCCCc1c(C)c(C#N)c2nc3ccccc3n2c1Cl | x | 106.3* | x | x | x
CC(=O)Oc1cccc(/C=C2\C=C(c3ccc(C)cc3)OC2=O)c1 | 3.2 | 8.8 | 18.2 | -0.4 | 1.9
NC(=O)c1cc(Br)cc2c3c([nH]c12)CCCC3 | 4.1 | 84.8* | -27.4 | -2.6 | 3.2
COC(=O)[C@H]1[C@H]2C[C@H]3c4[nH]c5ccccc5c4CCN3C[C@H]2CC[C@@H]1O | -5.6 | -4.0 | -20.7 | 2.6 | -3.8
O=C(NNS(=O)(=O)c1ccc2ccccc2c1)c1cc(-c2ccccn2)nc2ccccc12 | 2.1 | 4.9 | -3.3 | -0.2 | -1.3
Cc1nc(Nc2ccc(Cl)cc2Cl)sc1C(=O)Nc1ccccc1 | 1.5 | 67.7 | 6.0 | -0.6 | -0.4
O=[N+]([O-])c1nn(-c2ccc3c(c2)OCCO3)n(O)c1=NCc1ccccc1Cl | -76.2 | -12.5 | -115.1 | 2.9 | -4.1
COc1ccc(CC(=O)Nc2ccc(-c3nnc(-c4ccccc4)o3)cc2)cc1OC | -29.0 | 74.1* | -25.7 | 1.6 | 2.5
COc1ccc(-n2nnnc2SCC(=O)Nc2cccc(C)n2)cc1OC | 18.8 | 14.6 | 17.6 | 1.8 | -2.0
COC(=O)c1cccc(NC(=O)CCc2c(C)noc2C)c1 | -6.9 | x | 5.0 | 0.1 | -0.6
COc1cc(OC)c(NC(=O)c2ccco2)cc1Cl | -3.9 | 72.1* | -7.1 | -0.1 | 0.2
CCOc1nc(Nc2ccc(OC)cc2)nc(OCC)n1 | -1.7 | 19.9 | 4.6 | -0.7 | -1.8
O=C(CSc1nnc(CNC(=O)c2ccc(F)cc2)o1)NCc1ccc2c(c1)OCO2 | 0.2 | x | 14.9 | 1.3 | 0.3
SMILES | Jurkat NFkB inh | CHOP inhibitor | 697 NFkB inh | UPR CHOP act | UPR XBP1 act
Cc1nc([N+](=O)[O-])c(Br)n1Cc1ccccc1 | -14.9 | -180.1 | -10.9 | 8.9 | -2.3
CCOc1cc(S(=O)(=O)Nc2ccc(Cl)cn2)ccc1Cl | -33.3 | 20.0 | 16.6 | 0.9 | -0.2
COc1ccc([N+](=O)[O-])cc1NC(=O)C(C)N(C)Cc1ccc(Br)cc1 (centres undefined) | 19.2 | 70.1* | -4.9 | -1.8 | -3.7
CC(=O)NCCc1ccc(S(=O)(=O)Nc2ccc3c(c2)OCCO3)cc1 | 17.0 | x | 0.8 | 0.9 | -6.8
Cc1ccccc1-c1nc(CN2CCC(C(=O)NCCC3=CCCCC3)CC2)c(C)o1 | 2.9 | 71.0* | -1.7 | 2.1 | -1.4
O=C(CN1CCN(c2ccccc2)CC1)Nc1ccccc1C(F)(F)F | -4.9 | 94.6* | 1.1 | 1.3 | -6.2
